The values below come from ChEMBL document CHEMBL1148782, “Inhibitors of tumor progression loci-2 (Tpl2) kinase and tumor necrosis factor alpha (TNF-alpha) production: selectivity and in vivo antiinflammatory activity of novel 8-substituted-4-anilino-6-aminoquinoline-3-carbonitriles” (J Med Chem, 2007).

Data set [1] is described as follows: Half life in Sprague-Dawley rat at 25 mg/kg, po. It is filed as ADME, organism-based. Also noted: dose 25 mg/kg, route oral. The settings on record: in vivo. A digest of the protocol:
(§1)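 Female Sprague-Dawley rats were dosed by the iv or oral route. Parameters are reported as means of individual-animal pharmacokinetic values.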

Data set [2] is described as follows: Bioavailability in Sprague-Dawley rat at 25 mg/kg, po. It is filed as ADME, organism-based. The settings on record: in vivo. A digest of the protocol:
as §1

Data set [3] can be described thus: Plasma concentration in LPS challenged Sprague-Dawley rat at 50 mg/kg, po after 150 mins. It is filed as ADME, organism-based. Also noted: dose 50 mg/kg, route oral.
In data set [4] the test system is Rattus norvegicus. Nature of the data set: Inhibition of TNFalpha production in Sprague-Dawley rat at 50 mg/kg, po administered 1 hr prior to LPS challenge after 1.5 hrs. In kind it is functional.
Data set [5] deals with Tyrosine-protein kinase BTK (Homo sapiens, UniProt Q06187). Kind of data set: Inhibition of BTK.
Data set [6] is described as follows: Plasma concentration in LPS challenged Sprague-Dawley rat at 50 mg/kg, po after 1 hr. In kind it is ADME, organism-based. Also noted: dose 50 mg/kg, route oral.
Data set [7] in a line: Half life in Sprague-Dawley rat at 5 mg/kg, iv. In kind it is ADME, organism-based. Also noted: dose 5 mg/kg, route intravenous. The settings on record: in vivo. In outline: as §1
In data set [8] the target is Ribosomal protein S6 kinase beta-1 (Homo sapiens, UniProt P23443). Kind of data set: Inhibition of S6K.
The target of data set [9] is Tyrosine-protein kinase Lck (Homo sapiens, UniProt P06239). Nature of the data set: Inhibition of LCK.
For data set [10], the target named is Protein kinase C alpha type (Homo sapiens, UniProt P17252). Kind of data set: Inhibition of PKCalpha.
Data set [11] has as its target Protein kinase C theta type (Homo sapiens, UniProt Q04759). Kind of data set: Inhibition of PKCtheta.
The nature of data set [12]: physchem. The settings on record: buffer, pH 7.4.
Data set [13] concerns the target MAP kinase-activated protein kinase 2 (Homo sapiens, UniProt P49137). Nature of the data set: Inhibition of MK2.
The target of data set [14] is cAMP-dependent protein kinase (PKA) (Homo sapiens, UniProt P22694+P17612+P22612). Kind of data set: Inhibition of PKA. It is filed as protein assay.
A short description of data set [15]: Volume of distribution at steady state in Sprague-Dawley rat at 5 mg/kg, iv. Also noted: dose 5 mg/kg, route intravenous. It is filed as ADME, organism-based. The settings on record: in vivo, read-out: Vss. In outline: as §1
In data set [16] the test system is Blood. Kind of data set: Inhibition of LPS-stimulated TNFalpha production in human blood. In kind it is functional.
The target in data set [17] is Mitogen-activated protein kinase 14 (Homo sapiens, UniProt Q16539). Kind of data set: Inhibition of p38alpha.
The nature of data set [18]: Permeability at pH 7.4 by PAMPA method. In kind it is ADME. The settings on record: read-out: permeability. In outline:
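Passive permeability was measured by high-resolution PAMPA at pH 7.4.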
(The PAMPA barrier holds no transporters, so it reflects passive diffusion.)

For data set [19], the target named is Mitogen-activated protein kinase 8 (Homo sapiens, UniProt P45983). Kind of data set: Inhibition of Jnk1.
Data set [20] concerns the target Proto-oncogene tyrosine-protein kinase Src (Homo sapiens, UniProt P12931). Kind of data set: Inhibition of Src.
Data set [21] concerns Monocyte. Kind of data set: Inhibition of LPS-stimulated TNFalpha production in monocytes. It is filed as functional, Homo sapiens.
For data set [22], the target named is Glycogen synthase kinase-3 beta (Homo sapiens, UniProt P49841). Kind of data set: Inhibition of GSKbeta.
Data set [23] is described as follows: Plasma clearance in Sprague-Dawley rat at 5 mg/kg, iv. In kind it is ADME, organism-based. Also noted: dose 5 mg/kg, route intravenous. A digest of the protocol:
as §1

For data set [24], the system named is Rattus norvegicus. Kind of data set: AUC (0 to infinity) in Sprague-Dawley rat at 25 mg/kg, po. The settings on record: in vivo. Also noted: dose 25 mg/kg, route oral. In kind it is ADME, organism-based, Plasma. In outline: as §1
Data set [25] addresses Cytochrome P450 3A4 (Homo sapiens, UniProt P08684).
The target in data set [26] is Tyrosine-protein kinase Lyn (Homo sapiens, UniProt P07948). Kind of data set: Inhibition of LYN.
Data set [27] concerns Rattus norvegicus. Kind of data set: Inhibition of TNFalpha production in Sprague-Dawley rat at 10 mg/kg, po administered 1 hr prior to LPS challenge after 1.5 hrs. In kind it is functional.
Data set [28] addresses CaM kinase II (Homo sapiens, UniProt Q13557+Q13555+Q13554+Q9UQM7).
Data set [29] in a line: Metabolic stability in mouse liver microsomes. In kind it is ADME, Microsome. A digest of the protocol: (§2)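 Compound was incubated with liver microsomes from the stated species. Stability is expressed as parent half-life (t1/2, min). Metabolites were also profiled.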
In data set [30] the target is Mitogen-activated protein kinase kinase kinase 8 (Homo sapiens, UniProt P41279). Nature of the data set: Inhibition of Tpl2 by ELISA. A general note: In an ELISA, binding on a coated surface is turned into a signal by an enzyme label.
Data set [31] in a line: Metabolic stability in rat liver microsomes. In kind it is ADME, Microsome. A digest of the protocol:
as §2
A general note: Microsomes from liver hold many membrane-bound enzymes, among them those of drug oxidation.

A short description of data set [32]: Metabolic stability in human liver microsomes. It is filed as ADME, Microsome. A digest of the protocol: as §2
Data set [33] has as its target CYP3A4 (Homo sapiens, UniProt P08684). Kind of data set: Inhibition of CYP3A4 at 3 uM. It is filed as ADME.

Chain of Proto-oncogene tyrosine-protein kinase Src (P12931 2-536 limits assumed): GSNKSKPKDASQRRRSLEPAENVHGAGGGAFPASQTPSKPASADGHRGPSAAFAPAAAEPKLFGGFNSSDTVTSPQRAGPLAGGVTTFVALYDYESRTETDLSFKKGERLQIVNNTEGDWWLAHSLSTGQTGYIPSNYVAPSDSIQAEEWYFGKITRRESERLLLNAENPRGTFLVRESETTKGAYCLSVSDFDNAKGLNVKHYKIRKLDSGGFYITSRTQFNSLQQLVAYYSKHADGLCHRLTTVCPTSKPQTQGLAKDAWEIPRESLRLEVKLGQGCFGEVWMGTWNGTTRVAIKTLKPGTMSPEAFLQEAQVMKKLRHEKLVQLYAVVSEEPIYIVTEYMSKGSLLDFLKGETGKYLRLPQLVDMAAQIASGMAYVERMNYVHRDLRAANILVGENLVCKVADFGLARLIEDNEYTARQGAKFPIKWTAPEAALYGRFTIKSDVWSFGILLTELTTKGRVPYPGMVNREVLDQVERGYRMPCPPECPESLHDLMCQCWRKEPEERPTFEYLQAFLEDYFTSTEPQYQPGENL
Chain of MAP kinase-activated protein kinase 2 (P49137 whole entry): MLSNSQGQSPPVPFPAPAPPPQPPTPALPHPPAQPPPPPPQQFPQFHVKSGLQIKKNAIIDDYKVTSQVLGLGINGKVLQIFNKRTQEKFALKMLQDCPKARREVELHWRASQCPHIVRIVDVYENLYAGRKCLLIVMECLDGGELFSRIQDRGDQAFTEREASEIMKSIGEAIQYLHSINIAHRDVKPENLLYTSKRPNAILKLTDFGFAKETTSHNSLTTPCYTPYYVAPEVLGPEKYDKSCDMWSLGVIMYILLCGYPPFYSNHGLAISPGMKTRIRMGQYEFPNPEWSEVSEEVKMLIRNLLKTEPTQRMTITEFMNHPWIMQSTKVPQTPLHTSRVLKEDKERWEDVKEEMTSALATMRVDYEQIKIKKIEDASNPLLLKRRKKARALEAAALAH
Chain of Mitogen-activated protein kinase 14 (Q16539 whole entry): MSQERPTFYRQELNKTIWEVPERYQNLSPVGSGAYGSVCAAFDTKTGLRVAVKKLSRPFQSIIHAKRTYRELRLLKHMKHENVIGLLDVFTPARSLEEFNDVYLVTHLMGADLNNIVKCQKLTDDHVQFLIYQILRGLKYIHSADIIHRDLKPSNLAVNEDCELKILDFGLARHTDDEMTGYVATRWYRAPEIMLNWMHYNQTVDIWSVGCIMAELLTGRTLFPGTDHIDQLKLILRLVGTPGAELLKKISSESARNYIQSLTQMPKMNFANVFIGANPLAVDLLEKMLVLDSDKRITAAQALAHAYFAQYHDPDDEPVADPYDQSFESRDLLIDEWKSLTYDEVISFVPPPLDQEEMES
Chain of Ribosomal protein S6 kinase beta-1 (P23443 whole entry): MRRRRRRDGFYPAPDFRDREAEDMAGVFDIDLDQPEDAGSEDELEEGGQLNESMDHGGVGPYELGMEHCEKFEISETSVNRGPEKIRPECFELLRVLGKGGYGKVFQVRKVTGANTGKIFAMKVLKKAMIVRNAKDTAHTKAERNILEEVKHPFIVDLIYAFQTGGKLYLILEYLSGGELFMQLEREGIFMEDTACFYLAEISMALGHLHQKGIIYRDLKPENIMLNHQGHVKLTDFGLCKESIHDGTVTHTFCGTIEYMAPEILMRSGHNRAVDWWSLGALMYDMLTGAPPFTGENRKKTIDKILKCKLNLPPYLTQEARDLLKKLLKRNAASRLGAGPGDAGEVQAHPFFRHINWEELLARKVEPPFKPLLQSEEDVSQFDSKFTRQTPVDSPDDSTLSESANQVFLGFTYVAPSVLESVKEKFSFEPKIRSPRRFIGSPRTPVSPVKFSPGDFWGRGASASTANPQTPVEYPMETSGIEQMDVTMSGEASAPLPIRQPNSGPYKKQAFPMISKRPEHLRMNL
Chain of Mitogen-activated protein kinase 8 (P45983 whole entry): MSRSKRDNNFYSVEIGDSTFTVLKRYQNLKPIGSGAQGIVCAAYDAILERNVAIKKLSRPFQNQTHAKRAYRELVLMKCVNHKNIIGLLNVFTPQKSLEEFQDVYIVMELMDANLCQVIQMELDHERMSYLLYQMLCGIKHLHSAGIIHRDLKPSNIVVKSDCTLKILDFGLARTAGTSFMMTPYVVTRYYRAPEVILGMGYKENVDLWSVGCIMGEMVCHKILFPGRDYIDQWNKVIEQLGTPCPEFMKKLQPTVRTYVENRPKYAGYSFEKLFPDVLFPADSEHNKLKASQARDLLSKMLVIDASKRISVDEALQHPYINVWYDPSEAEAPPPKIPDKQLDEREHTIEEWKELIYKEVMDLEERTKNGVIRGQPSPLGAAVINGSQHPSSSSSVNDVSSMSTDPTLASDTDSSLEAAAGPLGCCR
Chain of Glycogen synthase kinase-3 beta (P49841 whole entry): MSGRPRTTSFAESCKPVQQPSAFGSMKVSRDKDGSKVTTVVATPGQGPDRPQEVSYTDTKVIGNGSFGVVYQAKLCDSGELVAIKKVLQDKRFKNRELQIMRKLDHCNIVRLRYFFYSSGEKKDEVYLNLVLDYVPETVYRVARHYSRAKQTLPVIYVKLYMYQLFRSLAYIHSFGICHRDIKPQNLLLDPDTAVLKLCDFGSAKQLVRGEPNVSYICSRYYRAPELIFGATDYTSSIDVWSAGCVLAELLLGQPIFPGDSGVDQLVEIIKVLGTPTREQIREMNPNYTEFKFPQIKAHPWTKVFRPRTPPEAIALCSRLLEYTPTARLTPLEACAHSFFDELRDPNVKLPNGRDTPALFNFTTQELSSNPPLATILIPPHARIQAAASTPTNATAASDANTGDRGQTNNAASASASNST
Chain of Tyrosine-protein kinase Lck (P06239 whole entry): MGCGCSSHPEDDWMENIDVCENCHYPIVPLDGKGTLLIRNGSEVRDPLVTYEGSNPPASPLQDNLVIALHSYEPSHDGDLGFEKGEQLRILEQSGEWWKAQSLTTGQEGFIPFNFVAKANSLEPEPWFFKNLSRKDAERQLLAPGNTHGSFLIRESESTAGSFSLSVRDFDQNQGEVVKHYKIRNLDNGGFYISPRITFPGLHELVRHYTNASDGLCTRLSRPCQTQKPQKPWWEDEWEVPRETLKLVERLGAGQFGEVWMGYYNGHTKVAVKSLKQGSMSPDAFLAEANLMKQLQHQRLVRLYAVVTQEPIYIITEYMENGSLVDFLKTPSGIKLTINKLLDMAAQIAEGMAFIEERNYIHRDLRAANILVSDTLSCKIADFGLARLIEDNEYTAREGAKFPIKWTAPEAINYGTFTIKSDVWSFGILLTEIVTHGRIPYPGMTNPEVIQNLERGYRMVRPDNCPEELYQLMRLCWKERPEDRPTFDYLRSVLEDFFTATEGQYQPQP
Chain of Tyrosine-protein kinase Lyn (P07948 whole entry): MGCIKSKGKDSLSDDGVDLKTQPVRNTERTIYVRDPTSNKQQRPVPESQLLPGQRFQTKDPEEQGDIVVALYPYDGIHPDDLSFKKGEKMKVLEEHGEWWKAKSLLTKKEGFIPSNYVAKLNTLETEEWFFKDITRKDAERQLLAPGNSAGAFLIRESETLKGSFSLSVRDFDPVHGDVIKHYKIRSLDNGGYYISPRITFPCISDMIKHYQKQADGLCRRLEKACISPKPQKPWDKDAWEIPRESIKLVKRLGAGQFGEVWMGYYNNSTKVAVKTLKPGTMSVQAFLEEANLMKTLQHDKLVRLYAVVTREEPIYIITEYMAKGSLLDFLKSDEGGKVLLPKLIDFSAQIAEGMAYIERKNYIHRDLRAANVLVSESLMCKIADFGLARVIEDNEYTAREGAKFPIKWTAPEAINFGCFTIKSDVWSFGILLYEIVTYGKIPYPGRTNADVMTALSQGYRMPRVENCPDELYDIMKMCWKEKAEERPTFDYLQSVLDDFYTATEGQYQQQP
Chain of Cytochrome P450 3A4 (P08684 whole entry): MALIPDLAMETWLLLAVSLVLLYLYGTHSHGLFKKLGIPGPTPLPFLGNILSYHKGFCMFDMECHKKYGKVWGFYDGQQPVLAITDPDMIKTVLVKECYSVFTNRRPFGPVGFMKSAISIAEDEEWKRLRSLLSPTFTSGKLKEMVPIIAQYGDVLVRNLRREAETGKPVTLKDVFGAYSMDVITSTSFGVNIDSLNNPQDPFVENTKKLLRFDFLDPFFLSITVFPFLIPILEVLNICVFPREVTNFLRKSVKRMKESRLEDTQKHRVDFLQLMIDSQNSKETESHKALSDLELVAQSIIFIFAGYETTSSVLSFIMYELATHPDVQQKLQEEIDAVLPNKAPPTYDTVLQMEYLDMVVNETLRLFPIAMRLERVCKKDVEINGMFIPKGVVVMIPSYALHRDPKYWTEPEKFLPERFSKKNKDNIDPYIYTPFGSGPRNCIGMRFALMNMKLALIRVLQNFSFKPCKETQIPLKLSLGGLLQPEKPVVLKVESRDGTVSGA
Chain of CYP3A4 (P08684 whole entry): as above

With `Cn1cnc(CNc2cc(Br)c3ncc(C#N)c(Nc4ccc(F)c(Cl)c4)c3c2)c1`, the half-life (as a rule, the time needed for the level to fall by half in the phase considered) in data set [1] is 4 h; in [7] it was 5 h. In data set [2], the bioavailability (usually dose-corrected exposure relative to a reference, in per cent) is 42%. The same compound yielded a concentration at 2.5 h in data set [3] of 550 nM. For the same compound, 50 mg/kg produced 50% inhibition in vivo in [4]. Also, the 50% inhibitory concentration (IC50) (in general, the concentration that inhibits the measured activity by half) was above 10 µM in [5]; 83.1 µM in [8]; 4.5 µM in data set [9]; above 40 µM in data set [10]; above 50 µM in [11]; 87.1 µM in data set [13]. Besides, the IC50 in data set [14] was above 100 µM; in data set [17], above 40 µM; in [19], 31 µM; in data set [20] it was above 40 µM; in [22], above 10 µM; in [25], 15 µM. The IC50 in data set [26] is above 30 µM. In addition, the concentration at 1 h in data set [6] worked out at 1100 nM. The solubility – broadly, the dissolved amount per volume that the medium holds – in data set [12] was below 10 µg/mL. In addition, the Vd in data set [15] was 14.1 L/kg. The Activity in data set [16] turned out to be 6.3 µM. The Papp in [18] was below 5 ×10⁻⁶ cm/s. The compound also came in with an Inhibitory concentration in [21] of 670 nM. Further, the clearance (in general, a measure of how efficiently the substance is removed, as volume per time) in data set [23] was determined as 50 mL/min/kg. The compound further gave an AUC/dose in data set [24] of 142 ng·kg·h/mg/mL.
`CC#CCOc1ccc(S(=O)(=O)N2CCSC(C)(C)[C@@H]2C(=O)NO)cc1`: testing at 10 mg/kg in data set [27] gave an inhibition in vivo of 85%.
For the compound `N#Cc1cnc2c(Cl)cc(NCc3cnc[nH]3)cc2c1Nc1ccc(F)c(Cl)c1`, the half-life in data set [1] is 8.1 h; in [29] it was 0.383 h; in data set [7], 4.4 h; in [31], 0.583 h; in data set [32], 0.517 h. Besides, the bioavailability in data set [2] turned out to be 2%. The IC50 in [28] is above 40 µM; in [8], above 100 µM; in data set [10] it was 23.4 µM; in [13], 40.2 µM; in [14], 40.1 µM; in [30], 0.02 µM. The half-inhibitory concentration (IC50) in data set [17] came out at 11.2 µM; in data set [20], 19.9 µM. In data set [12], this compound registered a solubility below 10 µg/mL. Moreover, in data set [15], the Vd is 2.4 L/kg. In data set [16], this compound gave an Activity of 4.9 µM. In addition, the Papp in [18] was below 5 ×10⁻⁶ cm/s. This compound also displayed an Inhibitory concentration in [21] of 350 nM. In data set [23], the clearance was 19 mL/min/kg. Besides, in data set [24], the AUC/dose was found to be 24 ng·kg·h/mg/mL.
In turn, `CN(C)CCCn1cc(CNc2cc(Br)c3ncc(C#N)c(Nc4ccc(F)c(Cl)c4)c3c2)nn1` showed a half-life in data set [1] of 2.6 h. In addition, the IC50 in data set [8], in data set [10], in data set [13], in [14], in data set [17] and in data set [19] was above 40 µM throughout. This compound also showed an IC50 in data set [20] above 40 µM. Moreover, 3 µM produced 66% inhibition in [33]. In data set [16], the Activity came to 3.08 µM. This compound yielded an Inhibitory concentration in data set [21] of 221 nM. The same compound showed an AUC/dose in [24] below 10 ng·kg·h/mg/mL.
